{"source": "ChEMBL document CHEMBL1687774", "about": "“Furanyl-rhodanines are unattractive drug candidates for development as inhibitors of bacterial RNA polymerase” (Antimicrob Agents Chemother, 2010)", "key": {"[1]": {"system": "Bacillus subtilis", "assay": "Inhibition of RNA biosynthesis in Bacillus subtilis 1S34 assessed as induction in biosensor yvgS promoter-luciferase reporter signal relative to untreated control", "assay_type": "functional", "how_it_was_run": "(§1)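 B. subtilis biosensor strains carry stress-responsive promoter-reporter constructs (parent 1S34). Value is the maximum reporter signal induced, as a ratio to the signal in noninduced control cultures.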"}, "[2]": {"species_on_record": "Bos taurus", "assay": "Inhibition of bovine Chymotrypsin at 100 uM", "how_it_was_run": "(§2)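 Bovine chymotrypsin and porcine malate dehydrogenase specificity screens with compound at 100 μM; percent inhibition of enzyme activity.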"}, "[3]": {"system": "Escherichia coli", "assay": "Antibacterial activity against Escherichia coli 1411 by microdilution method in presence of 4 ug/ml PMBN", "assay_type": "functional", "how_it_was_run": "(§3)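 MICs by broth microdilution in Mueller-Hinton broth following British Society for Antimicrobial Chemotherapy guidelines; where used, polymyxin B nonapeptide (4 μg/ml) was added together with the compound.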"}, "[4]": {"system": "Staphylococcus aureus", "assay": "Induction of membrane potential loss in Staphylococcus aureus SH1000 at 4 times MIC after 10 mins by DIS3 fluorescence assay", "assay_type": "functional", "how_it_was_run": "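Membrane potential measured with the fluorescent dye DiSc3(5) after S. aureus SH1000 was exposed to 4× MIC of compound for 10 min; expressed relative to the drug-free control (100%).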"}, "[5]": {"system": "Bacillus subtilis", "assay": "Inhibition of DNA biosynthesis in Bacillus subtilis 1S34 assessed as induction in biosensor yorB promoter-luciferase reporter signal relative to untreated control", "assay_type": "functional", "how_it_was_run": "as §1"}, "[6]": {"system": "Bacillus subtilis", "assay": "Antibacterial activity against Bacillus subtilis 1S34 by microdilution method", "assay_type": "functional", "how_it_was_run": "as §3"}, "[7]": {"system": "Escherichia coli", "assay": "Antibacterial activity against Escherichia coli 1411 by microdilution method", "assay_type": "functional", "how_it_was_run": "as §3"}, "[8]": {"system": "Bacillus subtilis", "assay": "Inhibition of Cell envelope biosynthesis in Bacillus subtilis 1S34 assessed as induction in biosensor ypuA promoter-luciferase reporter signal relative to untreated control", "assay_type": "functional", "how_it_was_run": "as §1"}, "[9]": {"system": "Bacillus subtilis", "assay": "Inhibition of Fatty acid biosynthesis in Bacillus subtilis 1S34 assessed as induction in biosensor fabHB promoter-luciferase reporter signal relative to untreated control", "assay_type": "functional", "how_it_was_run": "as §1"}, "[10]": {"assay": "Inhibition of Escherichia coli RNA polymerase using Kool NC-45 universal RNA polymerase template", "how_it_was_run": "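In vitro E. coli RNA polymerase assay using the Kool NC-45 universal RNA polymerase template; IC50 determined.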"}, "[11]": {"system": "Staphylococcus aureus", "assay": "Antibacterial activity against Staphylococcus aureus SH1000 by microdilution method", "assay_type": "functional", "how_it_was_run": "as §3"}, "[12]": {"system": "Escherichia coli", "assay": "Antibacterial activity against AcrAB-deficient Escherichia coli SM1411 by microdilution method", "assay_type": "functional", "how_it_was_run": "as §3"}, "[13]": {"system": "Staphylococcus aureus", "assay": "Induction of membrane integrity loss in Staphylococcus aureus SH1000 at 4 times MIC after 10 mins by BacLight assay", "assay_type": "functional", "how_it_was_run": "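Membrane integrity measured by BacLight fluorescence after S. aureus SH1000 was exposed to 4× MIC of compound for 10 min; expressed relative to the drug-free control (100%).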"}, "[14]": {"species_on_record": "Sus scrofa", "assay": "Inhibition of pig Malate dehydrogenase at 100 uM", "how_it_was_run": "as §2"}, "[15]": {"system": "Bacillus subtilis", "assay": "Inhibition of Protein biosynthesis in Bacillus subtilis 1S34 assessed as induction in biosensor yheI promoter-luciferase reporter signal relative to untreated control", "assay_type": "functional", "how_it_was_run": "as §1"}, "[16]": {"system": "Staphylococcus epidermidis", "assay": "Antibacterial activity against Staphylococcus epidermidis ATCC 11047 by microdilution method", "assay_type": "functional", "how_it_was_run": "as §3"}, "[17]": {"species_on_record": "Bos taurus", "assay": "Inhibition of bovine Chymotrypsin at 0.0472 uM"}, "[18]": {"species_on_record": "Sus scrofa", "assay": "Inhibition of pig Malate dehydrogenase at 0.0472 uM"}}}
{"smiles": "O=C(O)CCCN1C(=O)/C(=C/c2ccc(-c3cccc(Cl)c3)o2)SC1=S", "values": [{"measurement": "fold change (FC)", "setting": "[1]", "value": 1}, {"measurement": "inhibition", "setting": "[2]", "value": 96.7, "unit": "%"}, {"measurement": "MIC", "setting": "[3]", "value": 16, "unit": "µg/mL"}, {"measurement": "Activity", "setting": "[4]", "value": 43.1, "unit": "%"}, {"measurement": "fold change (FC)", "setting": "[5]", "value": 1.1}, {"measurement": "MIC", "setting": "[6]", "value": 1, "unit": "µg/mL"}, {"measurement": "MIC", "setting": "[7]", "value": "> 128", "unit": "µg/mL"}, {"measurement": "fold change (FC)", "setting": "[8]", "value": 1}, {"measurement": "fold change (FC)", "setting": "[9]", "value": 0.9}, {"measurement": "IC50", "setting": "[10]", "value": 16.3, "unit": "µM"}, {"measurement": "MIC", "setting": "[11]", "value": 4, "unit": "µg/mL"}, {"measurement": "MIC", "setting": "[12]", "value": "> 128", "unit": "µg/mL"}, {"measurement": "Activity", "setting": "[13]", "value": 27.3, "unit": "%"}, {"measurement": "inhibition", "setting": "[14]", "value": 88.1, "unit": "%"}, {"measurement": "fold change (FC)", "setting": "[15]", "value": 1.2}]}
{"smiles": "C=CCN1C(=O)/C(=C/c2ccc(-c3ccc(C(=O)O)cc3)o2)SC1=S", "values": [{"measurement": "inhibition", "setting": "[2]", "value": 67.4, "unit": "%"}, {"measurement": "MIC", "setting": "[3]", "value": "> 256", "unit": "µg/mL"}, {"measurement": "MIC", "setting": "[6]", "value": "> 256", "unit": "µg/mL"}, {"measurement": "MIC", "setting": "[16]", "value": "> 256", "unit": "µg/mL"}, {"measurement": "MIC", "setting": "[7]", "value": "> 256", "unit": "µg/mL"}, {"measurement": "IC50", "setting": "[10]", "value": 37.3, "unit": "µM"}, {"measurement": "MIC", "setting": "[11]", "value": "> 256", "unit": "µg/mL"}, {"measurement": "MIC", "setting": "[12]", "value": "> 256", "unit": "µg/mL"}, {"measurement": "inhibition", "setting": "[14]", "value": 96.3, "unit": "%"}]}
{"smiles": "CO[C@H]1/C=C/O[C@@]2(C)Oc3c(C)c(O)c4c(O)c(c(/C=N/N5CCN(C)CC5)c(O)c4c3C2=O)NC(=O)/C(C)=C\\C=C\\[C@H](C)[C@H](O)[C@@H](C)[C@@H](O)[C@@H](C)[C@H](OC(C)=O)[C@@H]1C", "note": "[RIFAMPIN]", "values": [{"measurement": "inhibition", "setting": "[17]", "value": 7.8, "unit": "%"}, {"measurement": "inhibition", "setting": "[18]", "value": 8.3, "unit": "%"}, {"measurement": "IC50", "setting": "[10]", "value": 0.0115, "unit": "µM"}]}
{"smiles": "O=C1NC(=S)S/C1=C\\c1ccc([N+](=O)[O-])o1", "values": [{"measurement": "fold change (FC)", "setting": "[1]", "value": 1.3}, {"measurement": "inhibition", "setting": "[2]", "value": 49.4, "unit": "%"}, {"measurement": "MIC", "setting": "[3]", "value": 2, "unit": "µg/mL"}, {"measurement": "Activity", "setting": "[4]", "value": 104.8, "unit": "%"}, {"measurement": "fold change (FC)", "setting": "[5]", "value": 8}, {"measurement": "MIC", "setting": "[6]", "value": 1, "unit": "µg/mL"}, {"measurement": "MIC", "setting": "[7]", "value": 16, "unit": "µg/mL"}, {"measurement": "fold change (FC)", "setting": "[8]", "value": 1}, {"measurement": "fold change (FC)", "setting": "[9]", "value": 1.4}, {"measurement": "IC50", "setting": "[10]", "value": 32.2, "unit": "µM"}, {"measurement": "MIC", "setting": "[11]", "value": 4, "unit": "µg/mL"}, {"measurement": "MIC", "setting": "[12]", "value": 16, "unit": "µg/mL"}, {"measurement": "Activity", "setting": "[13]", "value": 82.8, "unit": "%"}, {"measurement": "inhibition", "setting": "[14]", "value": 99.7, "unit": "%"}, {"measurement": "fold change (FC)", "setting": "[15]", "value": 1.3}]}
{"smiles": "CO[C@H]1/C=C/O[C@@]2(C)Oc3c(C)c(O)c4c(O)c(cc(O)c4c3C2=O)NC(=O)/C(C)=C\\C=C\\[C@H](C)[C@H](O)[C@@H](C)[C@@H](O)[C@@H](C)[C@H](OC(C)=O)[C@@H]1C", "note": "[RIFAMYCIN]", "values": [{"measurement": "IC50", "setting": "[10]", "value": 0.0086, "unit": "µM"}]}
{"smiles": "C/C=C/C/C=C(\\C)C(O)CC/C(C)=C/C=C(\\C)C(=O)c1c(O)cc([C@H](C)CC/C=C/NC(=O)OC)oc1=O", "note": "(some centres undefined) [CORALLOPYRONIN A]", "values": [{"measurement": "IC50", "setting": "[10]", "value": 0.726, "unit": "µM"}]}
